Active and inactive are the calls of the source. The rule behind the calls is not given here.
Tests used:
[1] = Cytotoxicity against human NNC2 cells assessed as decrease in GAPDH RNA level at 10 uM after 3 days by RT-PCR; format: cell-based; settings: for inhibition (INH): nnc2, 72 h, 10 µM; for cytotoxicity at 72 h, 10 µM: NNC2 cells, read-out: INH
[2] = Cytotoxicity against human NNC2 cells assessed as decrease in GAPDH RNA level after 3 days by RT-PCR; format: cell-based; settings: for CC50 at 72 h: NNC2 cells; for CC50: nnc2, 72 h
Method in brief: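 NNC #2 cells carrying full-genomic HCV RNA replicons were grown in high-glucose DMEM with 10% FBS and 1 mg/mL G418. Cells were seeded at 5 × 10⁴ cells/mL and cultured 24 h at 37 °C. Medium was then replaced with DMEM/10% FBS containing graded compound concentrations for 3 days. HCV RNA and GAPDH RNA were quantified by real-time RT-PCR. EC50 and CC50 are the concentrations lowering each RNA to 50% of control.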

Hepatitis C virus [3] = experiment: Antiviral activity against HCV in human NNC2 cells assessed as inhibition of viral RNA replication after 3 days by RT-PCR analysis
Hepatitis C virus [4] = experiment: Antiviral activity against HCV in human NNC2 cells assessed as inhibition of viral RNA replication at 10 uM after 3 days by RT-PCR analysis; settings: Hepacivirus hominis
[5] = Selectivity index, CC50 for human NNC2 cells to IC50 for Hepatitis C virus; format: functional
Hepatitis C virus [6] = experiment: Antiviral activity against HCV in human NNC2 cells assessed as inhibition of viral RNA replication at 10 uM after […] by RT-PCR analysis; format: functional, Hepacivirus hominis
[7] = Hepatitis C virus, NNC2, 3 days, read-out: EC50

| SMILES | EC50 (Hepatitis C virus [3]; [7]) [µM] | CC50 at 72 h [2] [µM] | also measured |
| --- | --- | --- | --- |
| CCCCn1c(=O)c2ccccc2c2ccccc21 | > 58.3 | 58.3 | inhibition (INH) [1]: Not Active; inhibition (Hepatitis C virus [4]): inactive |
| CCCCn1c(=O)c2cc3c(cc2c2ccccc21)C(C)(C)CCC3(C)C | – | – | CC50 [2]: Not Active; EC50 (Hepatitis C virus [3]; nnc2): Not Active |
| CCCCn1c(=O)c2ccccc2c2cc(F)ccc21 | > 50 | > 50 | – |
| CCCCn1c(=O)c2ccccc2c2c(C)cccc21 | – | – | cytotoxicity at 72 h, 10 µM [1]: 85.2%; inhibition (Hepatitis C virus [4]): inactive |
| CCCCn1c(=O)c2ccccc2c2cc3c(cc21)C(C)(C)CCC3(C)C | 18.7 | 27.3 | – |
| CCCCn1c(=O)c2ccccc2c2cc(C(C)O)ccc21 (stereo not given) | 21.8 | 51.4 | – |
| CCCCn1c(=O)c2ccccc2c2cc(C(O)(C(F)(F)F)C(F)(F)F)ccc21 | 3.7 | 12.5 | – |
| CCCCn1c(=O)c2ccccc2c2ccc(C)cc21 | – | – | cytotoxicity at 72 h, 10 µM [1]: 70.7%; inhibition (Hepatitis C virus [4]): inactive |
| O=c1c2ccccc2c2cc(C(O)(C(F)(F)F)C(F)(F)F)ccc2n1CC1CCCCC1 | 6.7 | 14.4 | – |
| CC1(C)CCC(C)(C)c2cc3c(cc21)c1ccccc1c(=O)n3CC1CCCCC1 | – | – | CC50 [2]: Not Active; EC50 (Hepatitis C virus [3]; nnc2): Not Active |
| CCCCn1c(=O)c2cccc(C)c2c2ccccc21 | – | – | cytotoxicity at 72 h, 10 µM [1]: 94.9%; inhibition (Hepatitis C virus [4]): inactive |
| CCCCn1c(=O)c2cc(C)ccc2c2ccccc21 | – | – | cytotoxicity at 72 h, 10 µM [1]: 88.8%; inhibition at 10 µM (Hepatitis C virus [6]): 87% |
| CCCCn1c(=O)c2c(C)cccc2c2ccccc21 | – | – | inhibition (INH) [1]: Not Active; inhibition (Hepatitis C virus [4]): inactive |
| CCCCn1c(=O)c2ccccc2c2ccc3ccccc3c21 | 19.5 | 24.3 | – |
| CCCCn1c(=O)c2ccccc2c2c3ccccc3ccc21 | 29.1 | 44.5 | – |
| CCCCn1c(=O)c2ccccc2c2cc(CC)ccc21 | 34.7 | 40.5 | – |
| CCCCn1c(=O)c2ccc(C)cc2c2ccccc21 | – | – | inhibition (INH) [1]: Not Active; inhibition (Hepatitis C virus [4]): inactive |
| O=c1c2ccccc2c2cc(C(O)(C(F)(F)F)C(F)(F)F)ccc2n1CC(F)(F)F | 24.8 | 30.3 | – |
| CCCCn1c(=O)c2ccccc2c2cc(C(C)C)ccc21 | 16.2 | 29.7 | – |
| CC1(C)CCC(C)(C)c2cc3c(cc21)[nH]c(=O)c1ccccc13 | – | – | CC50 [2]: Not Active; EC50 (Hepatitis C virus [3]; nnc2): Not Active |
| CCCCn1c(=O)c2ccccc2c2cc(CCc3ccccc3)ccc21 | 21 | 24.1 | – |
| CCCCn1c(=O)c2ccccc2c2cccc(C)c21 | – | – | inhibition (INH) [1]: Not Active; inhibition (Hepatitis C virus [4]): inactive |
| CCCCn1c(=O)c2ccccc2c2cc(C(C)(C)C)ccc21 | 10.6 | 24.9 | – |

Continued, in another order:

| EC50 (Hepatitis C virus [3]; [7]) [µM] | SMILES | CC50 at 72 h [2] [µM] | also measured |
| --- | --- | --- | --- |
| > 50 | CCCCn1c(=O)c2ccccc2c2cc(C(F)(F)F)ccc21 | > 50 | – |
| 7.7 | O=c1c2ccccc2c2cc(C(O)(C(F)(F)F)C(F)(F)F)ccc2n1Cc1ccccc1 | 18.2 | – |
| > 31.4 | CCCCn1c(=O)c2ccc3ccccc3c2c2ccccc21 | 31.4 | – |
| 37.9 | CCCCn1c(=O)c2ccccc2c2cc(O)ccc21 | 43.7 | – |
| 3.2 | CCCCn1c(=O)c2ccccc2c2cc3ccccc3cc21 | 6.3 | Selectivity Index [5]: 1.97 |
| 14.1 | CCn1c(=O)c2ccccc2c2cc(C(O)(C(F)(F)F)C(F)(F)F)ccc21 | > 40 | – |
| 8.3 | CCCCCCCCCn1c(=O)c2ccccc2c2cc(C(O)(C(F)(F)F)C(F)(F)F)ccc21 | 10.2 | – |
| 21.5 | CCCCn1c(=O)c2ccccc2c2cc(CO)ccc21 | > 50 | – |
| 21.2 | CC1(C)CCC(C)(C)c2cc3c(cc21)c1ccccc1c(=O)n3Cc1ccccc1 | 31.8 | – |
| 35.8 | CCCCn1c(=O)c2ccccc2c2cc(C)ccc21 | 38.4 | cytotoxicity at 72 h, 10 µM [1]: 98.5%; inhibition at 10 µM (Hepatitis C virus [6]): 42% |
| 4.8 | CCCCCCn1c(=O)c2ccccc2c2cc(C(O)(C(F)(F)F)C(F)(F)F)ccc21 | 12.2 | – |
| 29.9 | CCCCn1c(=O)c2c3ccccc3ccc2c2ccccc21 | > 40 | – |
| 18.7 | CCCCn1c(=O)c2ccccc2c2cc(C(C)=O)ccc21 | 27.3 | – |
| 11 | CCCCn1c(=O)c2cc3ccccc3cc2c2ccccc21 | > 40 | Selectivity Index [5]: >3.64 |
